Several values for one entry are separate records, joined by “and”; a condition that tells them apart may be missing. Identical values can stand only once.
Key:
[1] = target: T1, human topoisomerase IIα (Homo sapiens, UniProt P11388); assay: DNA relaxation catalyzed by 150 nM topoisomerase IIα; assay type: biochemical; conditions: 10 µM compound
Summary of the method: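 Negatively supercoiled DNA relaxed by 150 nM human topoisomerase IIα with test compound present. Gels show supercoiled DNA without enzyme and enzyme-treated DNA without compound as controls. Each gel is representative of 2-4 independent experiments.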

[2] = target: T1, human topoisomerase IIα; assay: DNA; assay type: biochemical; conditions: kDNA decatenation
[3] = target: T1, human topoisomerase IIα; assay: Inhibition of topoisomerase IIα-mediated DNA cleavage in the presence of Ca2+; assay type: biochemical; conditions: Ca2+ in place of Mg2+; 150 nM enzyme; xanthone up to 10 µM
Summary of the method: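 Negatively supercoiled DNA incubated with 150 nM human topoisomerase IIα and test compound. CaCl2 was added to raise baseline enzyme-mediated DNA cleavage. Cleaved DNA was resolved on gels, with controls of DNA without enzyme and enzyme without compound. Cleavage without compound was set to 100%. Gels are representative of 3 experiments, and standard deviations come from 2-3 independent experiments.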

[4] = target: T1, human topoisomerase IIα; assay: Competition assay: block of etoposide-enhanced DNA cleavage; assay type: biochemical; conditions: 100 µM etoposide; 5-100 µM compound (compound 5 up to 10 µM)
[5] = target: T1, human topoisomerase IIα; assay: DNA relaxation assay; assay type: biochemical; conditions: 3 nM enzyme; for IC50: IC50 for inhibition of DNA relaxation, negatively supercoiled DNA
[6] = target: T1, human topoisomerase IIα; assay: ATP hydrolysis catalyzed by topoisomerase IIα; assay type: biochemical; conditions: up to 50 µM
[7] = Solubility limit noted in the assays; assay type: physicochemical; conditions: only used up to 10 µM

T1 sequence (P11388 whole entry): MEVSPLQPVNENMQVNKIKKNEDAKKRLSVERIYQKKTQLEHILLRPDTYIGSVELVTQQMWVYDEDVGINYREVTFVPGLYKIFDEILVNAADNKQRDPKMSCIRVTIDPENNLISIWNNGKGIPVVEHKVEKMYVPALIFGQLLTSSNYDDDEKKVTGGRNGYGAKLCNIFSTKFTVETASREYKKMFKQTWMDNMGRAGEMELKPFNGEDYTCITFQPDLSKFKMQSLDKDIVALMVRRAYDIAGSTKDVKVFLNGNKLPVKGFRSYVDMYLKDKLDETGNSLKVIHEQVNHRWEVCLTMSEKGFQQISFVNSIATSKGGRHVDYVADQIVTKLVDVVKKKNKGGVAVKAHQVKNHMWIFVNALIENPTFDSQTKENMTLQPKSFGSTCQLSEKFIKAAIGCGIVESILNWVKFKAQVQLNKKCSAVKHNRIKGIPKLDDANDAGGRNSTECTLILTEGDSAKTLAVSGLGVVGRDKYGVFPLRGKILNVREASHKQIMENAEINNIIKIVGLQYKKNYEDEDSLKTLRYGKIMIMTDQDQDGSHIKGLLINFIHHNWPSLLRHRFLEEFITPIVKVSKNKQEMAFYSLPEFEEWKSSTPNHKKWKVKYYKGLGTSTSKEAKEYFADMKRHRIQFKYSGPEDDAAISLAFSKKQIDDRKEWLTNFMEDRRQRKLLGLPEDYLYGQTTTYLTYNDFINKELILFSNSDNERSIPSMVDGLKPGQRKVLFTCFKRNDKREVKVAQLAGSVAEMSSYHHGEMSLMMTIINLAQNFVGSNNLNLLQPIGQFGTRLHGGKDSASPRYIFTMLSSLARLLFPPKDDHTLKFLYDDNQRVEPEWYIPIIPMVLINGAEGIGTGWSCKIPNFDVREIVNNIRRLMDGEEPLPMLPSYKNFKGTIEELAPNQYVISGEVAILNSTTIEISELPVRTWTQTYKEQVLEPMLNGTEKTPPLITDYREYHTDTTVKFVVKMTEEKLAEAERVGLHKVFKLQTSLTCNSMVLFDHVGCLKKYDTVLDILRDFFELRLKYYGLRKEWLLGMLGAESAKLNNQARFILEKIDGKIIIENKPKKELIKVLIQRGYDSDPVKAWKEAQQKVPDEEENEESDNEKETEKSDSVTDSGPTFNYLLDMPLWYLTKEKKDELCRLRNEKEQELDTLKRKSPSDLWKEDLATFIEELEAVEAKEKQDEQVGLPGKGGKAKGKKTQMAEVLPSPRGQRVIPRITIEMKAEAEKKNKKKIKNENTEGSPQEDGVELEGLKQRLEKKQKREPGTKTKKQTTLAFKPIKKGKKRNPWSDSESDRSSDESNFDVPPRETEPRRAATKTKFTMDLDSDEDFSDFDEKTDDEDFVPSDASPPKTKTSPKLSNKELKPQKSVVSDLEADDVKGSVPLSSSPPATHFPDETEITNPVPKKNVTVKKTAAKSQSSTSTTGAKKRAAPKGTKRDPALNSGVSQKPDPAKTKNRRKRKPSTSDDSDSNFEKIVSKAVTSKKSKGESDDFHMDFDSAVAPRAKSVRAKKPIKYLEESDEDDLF

Row | inhibition of DNA relaxation by 150 nM enzyme [1] | order of potency in decatenation assay [2] | inhibition of enzyme-mediated DNA cleavage [3] | ability to block DNA cleavage enhancement by etoposide [4] | IC50 [5] | inhibition of ATP hydrolysis in the absence of DNA [6] | solubility in assay [7] | ability to inhibit DNA relaxation at 10 µM ([5]; 10 µM) | Compound
1 | complete (or near complete) inhibition | much more potent than compound 6 | do not inhibit the DNA cleavage step | competed with etoposide | – | – | – | – | Cl.Cl.NCCCNCC(O)COc1cc(O)c2c(=O)c3ccccc3oc2c1 (stereo not drawn) [compound 2]
2 | complete (or near complete) inhibition | much more potent than compound 6 | do not inhibit the DNA cleavage step | competed with etoposide | 2.5 to 5 µM and < 5 µM | no inhibition was observed | – | – | NCCCCNCCCNCC(O)COc1cc(O)c2c(=O)c3ccccc3oc2c1.O=C(O)C(F)(F)F.O=C(O)C(F)(F)F.O=C(O)C(F)(F)F (stereo not drawn) [compound 4]
3 | complete (or near complete) inhibition | much more potent than compound 6 | do not inhibit the DNA cleavage step | competed with etoposide | ~1 µM and < 5 µM | – | solubility issues | – | Cl.Cl.Cl.Cl.NCCCNCCCCNCCCNCC(O)COc1cc(O)c2c(=O)c3ccccc3oc2c1 (stereo not drawn) [compound 5]
4 | no ability to inhibit DNA relaxation | – | – | – | – | – | – | no ability to inhibit DNA relaxation | O=c1c2ccccc2oc2cc(O)cc(O)c12 [compound 6, 1,3-dyhydroxy-9h-xanthen-9-one]
